Several values for one entry are separate records, joined by “and”; a condition that tells them apart may be missing. Identical values can stand only once.
Experiments:
Canis familiaris [1] = species on record: Canis familiaris; experiment: In vitro electrophysiological activity in canine cardiac Purkinje fibres given as maximum % change for action potential duration at 0.1-10 uM concentration; assay type: functional, Canis lupus familiaris, Purkinje fiber
Summary of the method: (§1)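 Canine cardiac Purkinje fibres, intracellular recording at 1 s basic cycle length, over cumulative concentration ranges. Compound 10 mM stock in deionized water diluted into Tyrode's. Each fibre used once as its own control. Value is the maximum % change from control in APD at 95% repolarization, with the concentration where it occurred; both values given if a biphasic response (>20% reversal) occurred.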

Canis familiaris [2] = species on record: Canis familiaris; experiment: In vitro electrophysiological evaluation in canine cardiac Purkinje fibres reported as maximum percent change Vmax concentration range of 0.1-100 uM; assay type: functional; settings: Canis lupus familiaris; Purkinje fiber
Summary of the method: (§2)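 Canine cardiac Purkinje fibres, intracellular microelectrode recording, paced at a basic cycle length of 1 s. APD95 and Vmax read simultaneously. Compound: 10 mM stock in deionized water, diluted into Tyrode's solution, tested over the stated concentration range. Each fibre used once as its own control. Result is % change from control, given at 10 µM or as the maximum with its concentration. M = <10% decrease or an increase in Vmax.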

Canis familiaris [3] = species on record: Canis familiaris; experiment: In vitro electrophysiological evaluation in canine cardiac Purkinje fibres reported as % change for action potential duration at 0.1-10 uM concentration range; assay type: functional, Canis lupus familiaris, Purkinje fiber; summary of the method: as §2
Canis familiaris [4] = species on record: Canis familiaris; experiment: In vitro electrophysiological activity in canine cardiac Purkinje fibres given as maximum % change for action potential duration at 0.1-100 uM concentration; assay type: functional, Canis lupus familiaris, Purkinje fiber; summary of the method: as §1
Canis familiaris [5] = species on record: Canis familiaris; experiment: In vitro electrophysiological evaluation in canine cardiac Purkinje fibres reported as maximum percent change Vmax concentration range of 0.1-10 uM; Minimal (<IO%increase or a decrease in CT); assay type: functional; settings: Canis lupus familiaris; Purkinje fiber; summary of the method: as §2
Canis familiaris [6] = species on record: Canis familiaris; experiment: In vitro electrophysiological evaluation in canine cardiac Purkinje fibres reported as percent change Vmax concentration range of 0.1-10 uM; Minimal (<IO%increase or a decrease in CT); assay type: functional; settings: Canis lupus familiaris; Purkinje fiber; summary of the method: as §2
Canis familiaris [7] = species on record: Canis familiaris; experiment: In vitro electrophysiological evaluation in canine cardiac Purkinje fibres reported as percent change Vmax concentration range of 0.1-100 uM; Minimal (<IO%increase or a decrease in CT); assay type: functional; settings: Canis lupus familiaris; Purkinje fiber; summary of the method: as §2
Canis familiaris [8] = species on record: Canis familiaris; experiment: In vitro electrophysiological evaluation in canine cardiac Purkinje fibres reported as % change for action potential duration at 0.1-100 uM concentration range; assay type: functional, Canis lupus familiaris, Purkinje fiber; summary of the method: as §2
Canis familiaris [9] = species on record: Canis familiaris; experiment: In vitro electrophysiological evaluation in canine cardiac Purkinje fibres reported as percent change Vmax at 10 uM at concentration range of 0.1-100 uM.; assay type: functional, organism-based; settings: Canis lupus familiaris, Purkinje fiber; summary of the method: as §2
Canis familiaris [10] = species on record: Canis familiaris; experiment: In vitro electrophysiological evaluation in canine cardiac ventricular muscle reported as % change for the functional refractory period (FRP) at 10 uM at concentration range of 0.1-100 uM; design: species or system Canis lupus familiaris, Muscle tissue
Summary of the method: (§3)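 Canine right ventricle and papillary muscle strips in oxygenated Tyrode's solution, fitted with stimulating and recording electrodes. The extra-stimulus conduction-interval method was adapted for in vitro use. FRP and CT were read from a conduction-interval curve before and after various compound concentrations, and expressed as percent change from control. Compounds were taken from 10 mM deionized-water stock into Tyrode's. Each strip was used once as its own control.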

Canis familiaris [11] = species on record: Canis familiaris; experiment: In vitro electrophysiological evaluation in canine cardiac Purkinje fibres reported as % change for action potential duration at 10 uM at 0.1-100 uM concentration range; assay type: functional, Canis lupus familiaris, Purkinje fiber; summary of the method: as §2
Canis familiaris [12] = species on record: Canis familiaris; experiment: (§4) In vitro electrophysiological evaluation in canine cardiac occurred is 100 uM; assay type: functional; settings: Canis lupus familiaris; Heart
Canis familiaris [13] = species on record: Canis familiaris; experiment: In vitro electrophysiological evaluation in canine cardiac ventricular muscle reported as % change for conduction time(CT) at 10 uM at 0.1-100 uM concentration range; Minimal (<10% decrease or increase in CT).; assay type: functional, Canis lupus familiaris, Muscle tissue
Canis familiaris [14] = species on record: Canis familiaris; experiment: In vitro electrophysiological activity in canine cardiac occurred is 10 uM; assay type: functional, Canis lupus familiaris, Heart
Canis familiaris [15] = species on record: Canis familiaris; experiment: In vitro electrophysiological evaluation in canine cardiac Purkinje fibres reported as percent change Vmax at 10 uM at concentration range of 0.1-100 uM; Minimal (<10% decrease or increase in V max).; assay type: functional, organism-based; settings: Canis lupus familiaris, Purkinje fiber; summary of the method: as §2
Canis familiaris [16] = species on record: Canis familiaris; experiment: In vitro electrophysiological evaluation in canine cardiac ventricular muscle reported as maximum % change for functional refractory period (FRP) at 0.1-100 uM concentration range; concentration at which it occurred is 10 uM; design: species or system Canis lupus familiaris, Muscle tissue; summary of the method: as §3
Canis familiaris [17] = species on record: Canis familiaris; experiment: In vitro electrophysiological evaluation in canine cardiac Purkinje fibres reported as % change for action potential duration at a concentration of 10 uM; assay type: functional, Canis lupus familiaris, Purkinje fiber; summary of the method: as §2
Canis familiaris [18] = species on record: Canis familiaris; experiment: (§5) In vitro electrophysiological activity in canine cardiac occurred is 100 uM; assay type: functional, Canis lupus familiaris, Heart
Canis familiaris [19] = species on record: Canis familiaris; experiment: In vitro electrophysiological evaluation in canine cardiac ventricular muscle reported as maximum % change for functional refractory period (FRP) at 0.1-100 uM concentration range; concentration at which it occurred is 100 uM; design: species or system Canis lupus familiaris, Muscle tissue; summary of the method: as §3
Canis familiaris [20] = species on record: Canis familiaris; experiment: In vitro electrophysiological evaluation in canine cardiac ventricular muscle reported as maximum % change for conduction time(CT) at 0.1-100 uM concentration range; Minimal (<10% decrease or increase in CT).; assay type: functional, Canis lupus familiaris, Muscle tissue; summary of the method: as §3
Canis familiaris [21] = species on record: Canis familiaris; experiment: In vitro electrophysiological evaluation in canine cardiac Purkinje fibres reported as % change for action potential duration at 10 uM at 1-100 uM concentration range; assay type: functional, Canis lupus familiaris, Purkinje fiber; summary of the method: as §2
Canis familiaris [22] = species on record: Canis familiaris; experiment: In vitro electrophysiological evaluation in canine cardiac Purkinje fibres reported as maximum percent change Vmax concentration range of 1-100 uM; Minimal (<10% decrease or increase in V max).; assay type: functional; settings: Canis lupus familiaris; Purkinje fiber; summary of the method: as §2
Canis familiaris [23] = species on record: Canis familiaris; experiment: as §5; assay type: functional, Canis lupus familiaris, Heart; remark: listed apart in the source
Canis familiaris [24] = species on record: Canis familiaris; experiment: as §4; assay type: functional; settings: Canis lupus familiaris; Heart; remark: listed apart in the source

## CCCCCCC[N+]12CCC(CC1)C(CCc1ccc(Cl)cc1)C2.[Br-] (stereo not given)
Canis familiaris [1]
  APD95: 26%
Canis familiaris [2]
  Vmax: -58%
Canis familiaris [3]
  APD95: 23%
Canis familiaris [4]
  APD95: 23%
Canis familiaris [5]
  Vmax: < 10%
Canis familiaris [6]
  Vmax: < 10%
Canis familiaris [7]
  Vmax: < 10%
Canis familiaris [8]
  APD95: 22%

## CCOC(=O)C(CC1C(=O)C2CCN1CC2)C(=O)c1ccc([N+](=O)[O-])cc1.Cl (stereo not given)
Canis familiaris [9]
  Vmax: -12%
Canis familiaris [10]
  FRP: 22% and 35%
Canis familiaris [11]
  APD95: 23% and 22%
Canis familiaris [12]
  Vmax: -26% and -13% and -18%
Canis familiaris [13]
  CT: <10%
Canis familiaris [14]
  APD95: 23% and 22%
Canis familiaris [15]
  Vmax: < 10%
Canis familiaris [16]
  FRP: 22%
Canis familiaris [17]
  APD95: 2%
Canis familiaris [18]
  APD95: -12% and 0% and -5%
Canis familiaris [19]
  FRP: 38%
Canis familiaris [20]
  CT: <10%

## CS(=O)(=O)Nc1cc(C(=O)CCC2C(=O)C3CCN2CC3)ccc1Cl.Cl (stereo not given)
Canis familiaris [21]
  APD95: -3%
Canis familiaris [22]
  Vmax: < 10%
Canis familiaris [23]
  APD95: 21%
Canis familiaris [13]
  CT: <10%
Canis familiaris [15]
  Vmax: < 10%
Canis familiaris [17]
  APD95: -4%
Canis familiaris [18]
  APD95: 17%
Canis familiaris [19]
  FRP: 21% and 32% and 15%
Canis familiaris [24]
  Vmax: -28%
Canis familiaris [20]
  CT: <10%

Reference: ChEMBL document CHEMBL1123566, “Synthesis and cardiac electrophysiological activity of 2- and 3-[(substituted phenyl)alkyl]quinuclidines. Structure-activity relationships” (1987)
